Where “and” joins values, the source holds several entries; their conditions need not be identical. Equal values may be shown once. Read-outs that look alike come from different tables or passages of the source. Each block holds one molecule with its values, some of them ahead of it.
Tests used:
[1] = patients with severe renal impairment (CrCL of 15 mL/min) compared with healthy participants; cited from earlier work
[2] = Linear regression of log-transformed PK parameters versus eGFR or CrCL; format: in vivo, human; details: for increase in overall exposure: regression analysis
[3] = format: in vivo, human; details: for AUC / AUC(0-t) / AUC(0-inf) / Cmax / Tmax / half-life: human, plasma, po, 60 mg; for AUC: AUC96, single oral 60 mg; for AUC / AUC(0-t) / AUC(0-inf) / Cmax / %Urt (percentage dose recovered in urine) / CLT/F (apparent total body clearance): adjusted geometric mean (%CV); for AUC(0-t): AUCt; for AUC(0-t) / AUC(0-inf) / Cmax / Tmax / half-life / %Urt (percentage dose recovered in urine) / CLT/F (apparent total body clearance): single oral 60 mg; for Cmax: n = 8; for Tmax: median (minimum–maximum); for half-life: T½ (terminal plasma half-life), mean (SD)
Summary of the method: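 There were three eGFR-defined groups (MDRD; n = 8 each, matched by age, weight and sex). Each participant received one oral 60 mg dose after a standard meal, with serial plasma and urine collection. Plasma concentrations were measured by validated LC-MS/MS. Urine recovery was the sum of concentration × urine volume per collection interval, expressed as % of dose. CLT/F came from plasma concentration-time data. Values are adjusted geometric mean (%CV).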

Safety and tolerability = format: in vivo, human; details: for Any AE / Headache / Somnolence: single oral 60 mg
aPTT = experiment: Activated partial thromboplastin time; format: in vivo, human; details: for aPTT percentage change from baseline at mean peak: single oral 60 mg
Summary of the method: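 Participants (n = 8 per group) were grouped by eGFR (MDRD formula): normal ≥ 90, moderate ≥ 30 to ≤ 59, or severe < 30 mL/min/1.73 m2 (not on dialysis). They were matched by age, body weight and sex. Each received a single oral dose of test compound after a standard meal. aPTT was an exploratory PD biomarker, measured by a validated central-laboratory assay. Baseline was predose Day 1.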

[4] = Milvexian plasma protein binding by LC-MS/MS; format: in vitro ADME, human; details: adjusted geometric mean (%CV); for fraction unbound: human, plasma, %fu (fraction of unbound drug)
Summary of the method: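 The severe group had eGFR < 30 mL/min/1.73 m2 (MDRD) and no dialysis, and received a single oral 60 mg dose after a standard meal. A designated protein-binding blood sample was analysed for […] test compound by validated LC-MS/MS. Results were reported as adjusted geometric mean (%CV).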

[5] = previous first-in-human study; cited from earlier work
[6] = patients undergoing dialysis compared with healthy participants; cited from earlier work
[7] = CrCL 30 vs CrCL 90 mL/min, CrCL-based regression
[8] = eGFR 15 vs eGFR 90 mL/min/1.73 m^2, eGFR-based regression
[9] = eGFR 30 vs eGFR 90 mL/min/1.73 m^2, eGFR-based regression
[10] = single dose 60 mg, all 24 participants
[11] = moderate renal impairment, n = 8

SMILES: COc1ccc(-n2nc(C(N)=O)c3c2C(=O)N(c2ccc(N4CCCCC4=O)cc2)CC3)cc1 [apixaban]
increase in exposure [1]: 44%

increase in AUCt ([2]; CrCL 15 vs CrCL 90 mL/min, CrCL-based regression): 49%
increase in AUCt [2, 7]: 38%
increase in AUC∞ [2, 7]: 40%
increase in AUCt [2, 8]: 50%
increase in AUC∞ [2, 8]: 54%
increase in AUCt [2, 9]: 39%
increase in AUC∞ [2, 9]: 41%
increase in overall exposure ([2]; moderate renal impairment group): approximately 40%
increase in overall exposure ([2]; severe renal impairment group): ~50%
AUC ([3]; moderate renal impairment): 5020 ng·h/mL
AUC ([3]; normal renal function): 3880 ng·h/mL
AUC ([3]; severe renal impairment): 7170 ng·h/mL
AUC(0-t) ([3]; moderate renal impairment): 5000 ng·h/mL
AUC(0-t) ([3]; normal renal function): 3860 ng·h/mL
AUC(0-t) ([3]; severe renal impairment): 7090 ng·h/mL
AUC(0-inf) ([3]; moderate renal impairment): 5150 ng·h/mL
AUC(0-inf) ([3]; normal renal function): 3920 ng·h/mL
AUC(0-inf) ([3]; severe renal impairment): 7410 ng·h/mL
Cmax ([3]; moderate renal impairment (eGFR ≥ 30 to ≤ 59)): 406 ng/mL
Cmax ([3]; normal renal function (eGFR ≥ 90)): 462 ng/mL
Cmax ([3]; severe renal impairment (eGFR < 30)): 462 ng/mL
Tmax ([3]; moderate renal impairment): 4.75 h
Tmax ([3]; normal renal function): 4.5 h
Tmax ([3]; severe renal impairment): 5 h
half-life ([3]; moderate renal impairment): 18 h
half-life ([3]; normal renal function): 13.8 h
half-life ([3]; severe renal impairment): 17.7 h
%Urt (percentage dose recovered in urine) ([3]; moderate renal impairment): 7.64 (33) %
CLT/F (apparent total body clearance) ([3]; moderate renal impairment): 11.6 L/h and 11.6 (32) L/h
%Urt (percentage dose recovered in urine) ([3]; normal renal function): 10.5 (45) %
CLT/F (apparent total body clearance) ([3]; normal renal function): 15.3 L/h and 15.3 (36) L/h
%Urt (percentage dose recovered in urine) ([3]; severe renal impairment): 3.14 (75) %
CLT/F (apparent total body clearance) ([3]; severe renal impairment): 8.10 L/h and 8.10 (37) L/h
fraction unbound ([4]; moderate renal impairment): 0.0881
fraction unbound ([4]; normal renal function): 0.0885
fraction unbound ([4]; severe renal impairment): 0.084
%Protein binding ([4]; severe renal impairment): 91.5 (1) %
SMILES: C[C@@H]1CCC[C@H](n2cnc(-c3cc(Cl)ccc3-n3cc(Cl)nn3)cc2=O)c2cc(ccn2)-c2c(cnn2C(F)F)NC1=O [milvexian, Milvexian]
participants reporting headache (Safety and tolerability; [10]): 8.3%
participants reporting one AE (Safety and tolerability; [10]): 12.5%
participants reporting somnolence (Safety and tolerability; [10]): 4.2%
bleeding events (Safety and tolerability; single dose 60 mg, all renal function groups): No bleeding events were reported
Any AE (Safety and tolerability; [11]): 1 (12.5) n (%)
Headache (Safety and tolerability; [11]): 1 (12.5) n (%)
Somnolence (Safety and tolerability; [11]): 0 n (%)
Any AE (Safety and tolerability; normal renal function, n = 8): 1 (12.5) n (%)
Headache (Safety and tolerability; normal renal function, n = 8): 0 n (%)
Somnolence (Safety and tolerability; normal renal function, n = 8): 1 (12.5) n (%)
Any AE (Safety and tolerability; severe renal impairment, n = 8): 1 (12.5) n (%)
Headache (Safety and tolerability; severe renal impairment, n = 8): 1 (12.5) n (%)
Somnolence (Safety and tolerability; severe renal impairment, n = 8): 0 n (%)
Any AE (Safety and tolerability; total, N = 24): 3 (12.5) n (%)
Headache (Safety and tolerability; total, N = 24): 2 (8.3) n (%)
Somnolence (Safety and tolerability; total, N = 24): 1 (4.2) n (%)
aPTT percentage change from baseline at mean peak (aPTT; moderate renal impairment, 5 h postdose): 97%
aPTT percentage change from baseline at mean peak (aPTT; normal renal function, 5 h postdose): 127%
aPTT percentage change from baseline at mean peak (aPTT; severe renal impairment, 6 h postdose): 100%
effect on aPTT (aPTT; single oral dose, all renal function groups): concentration-dependent prolongation of aPTT
renal excretion [5]: below 20%

SMILES: O=C(NC[C@H]1CN(c2ccc(N3CCOCC3=O)cc2)C(=O)O1)c1ccc(Cl)s1 [rivaroxaban]
increase in exposure [6]: 56%
